These results are taken from article PMC3129977 (ACS chemical neuroscience, 2011).

Assay [1] has as its target T1, aggregated Aβ42 peptides (Homo sapiens, UniProt P05067). Put plainly: Fluorescence studies with aggregated Aβ peptides. It counts as binding.
Assay [2] deals with Aβ plaques in brain sections from an AD patient (Homo sapiens, UniProt P05067). Put plainly: Staining of frozen human brain tissue sections. Particulars: 60 μM probe in PBS, 30 min. In a few lines: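 Frozen AD brain sections were dried for 1 h, passed through 100%, 95% and 70% ethanol (5 min each), rinsed in water, and equilibrated 15 min in PBS. Probe was diluted 1:50 from 3 mM PBS stock to 60 μM final and applied for 30 min at room temperature. Sections were PBS-washed, coverslipped and imaged by epifluorescence. Plaque/background intensity was normalized to a reference probe, as mean ± SD, n = 10 measurements per probe.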

The target in assay [3] is T1, aggregated Aβ42 peptides. Particulars: earlier report; cited from earlier work.
Setting [4] is: free probe 4 μM, 5% DMSO in nanopure water, before mixing with aggregated Aβ42.
The mark [5] stands for this setting: probe 4 μM after mixing with aggregated Aβ42 (5 μM).

The structures appear in SMILES notation.

T1 sequence (P05067 672-713 limits assumed): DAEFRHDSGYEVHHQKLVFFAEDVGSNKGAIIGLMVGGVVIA
Chain of Aβ plaques in brain sections from an AD patient (P05067 672-711 limits assumed): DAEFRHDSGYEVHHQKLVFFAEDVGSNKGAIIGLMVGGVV

As to `COCCOCCOCCOC(=O)/C(C#N)=C/c1ccc2cc(N3CCCCC3)ccc2c1` [Compound 6], on aggregated Aβ42 peptides [1] (setting [4]), the Em. max before is given as 590 nm and the Exc. max before is given as 415 nm. On aggregated Aβ42 peptides [1] (setting [5]), the Em. max after was determined as 545 nm and the Exc. max after is recorded as 410 nm. On aggregated Aβ42 peptides [1] (probe 4 μM, aggregated Aβ42 5 μM), the “Fold increase in emission intensity upon association with aggregated Aβ42” value was determined as 7.7 fold. Moreover, in assay [2], the “Fluorescence contrast between plaques and surrounding tissue” value is reported as “weaker observed contrast”; the “Staining of Aβ plaques” value is recorded as “stained”. The “Fluorescence change upon binding to Aβ fibrils” value at aggregated Aβ42 peptides [3] is on record as “large increase in fluorescence intensity”.
